Assay results: ChEMBL document CHEMBL1142515, “Synthesis and evaluation of structurally constrained quinazolinone derivatives as potent and selective histamine H3 receptor inverse agonists” (J Med Chem, 2008)

Assays:
[1] = Ratio of drug level brain to plasma in wild type mdr1a (+/+) CF1 mouse at 1 mg/kg, po after 2 hrs; format: ADME, organism-based; design: dose 1 mg/kg, route oral; settings: read-out: BPR
In short: (§1)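 Female mdr1a (+/+) and mdr1a (−/−) CF-1 mice dosed by oral gavage. Terminal blood and whole brain collected 2 h later. Brain homogenized by ultrasonication in 4 volumes water. Plasma and brain deproteinized with ethanol plus internal standard, then measured by LC-MS/MS (positive ESI, MRM). Mean ± SE, n = 3. Brain/plasma ratios calculated from mean values.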

[2] = AUC (0 to infinity) in Beagle dog at 1 mg/kg, po; format: ADME, organism-based, Canis lupus familiaris, Plasma; design: time infinity, dose 1 mg/kg, route oral; settings: Beagle, plasma
In short: (§2)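 Male SD rats, male Beagle dogs, male rhesus monkeys given single doses iv (PEG400/EtOH/H2O 50/10/40) or po by gavage (0.5% methylcellulose suspension). Rats 1 mg/kg iv and 3 mg/kg po; dogs and monkeys 0.3 mg/kg iv and 1 mg/kg po. Plasma sampled at multiple times up to 24 h, deproteinized with ethanol plus internal standard. Mean of n = 3 animals/dose.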

[3] = test system: Mus musculus; experiment: Ex vivo receptor occupancy of histamine H3 receptor expressed in po dosed MDR1a deficient CF1 mouse plasma assessed by brain occupancy/brain to plasma ratio after 2 hrs; format: functional
In short: (§3)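 Female wild-type and mdr1a (−/−) CF-1 mice given vehicle or compound po (0.1–3 mg/kg) and decapitated at 2 h. Coronal striatal sections (20 μm) incubated 10 min at room temperature with 400 pM tritiated quinazolinone H3 inverse agonist radioligand in sodium phosphate buffer. Nonspecific binding defined with 10 μM R-α-methylhistamine. Sections imaged 6 h by beta-Imager. Brain Occ90 obtained from occupancy versus brain concentration. Plasma Occ90 = brain Occ90/brain-to-plasma ratio.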

[4] = test system: Mus musculus; experiment: Ex vivo receptor occupancy of histamine H3 receptor expressed in po dosed wild type CF1 mouse plasma assessed by brain occupancy/brain to plasma ratio after 2 hrs; format: functional; in short: as §3
[5] = Cmax in Sprague-Dawley rat at 1 mg/kg, iv and 3 mg/kg, po; format: ADME, organism-based; settings: in vivo; in short: as §2
[6] = Ratio of drug level in brain to plasma in Sprague-Dawley rat at 10 mg/kg, po after 2 hrs; format: ADME, organism-based; design: dose 10 mg/kg, route oral; settings: read-out: BPR
In short: (§4)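 Male SD rats dosed orally at 10 mg/kg. Plasma, brain and CSF concentrations determined 2 h after dosing. Brain/plasma ratio taken from these levels. Mean of n = 3 animals.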

[7] = test system: LLC-PK1; experiment: Ratio of permeability from apical to basolateral side over basolateral to apical side in pig LLC-PK1 cells expressing human MDR1; format: ADME, cell-based, Sus scrofa
[8] = test system: Brain; experiment: Ex vivo drug level in mdr1a deficient CF1 mouse brain at 1 mg/kg, po after 2 hrs; format: ADME, organism-based; design: dose 1 mg/kg, route oral; in short: as §1
[9] = target: Histamine H1 receptor (Homo sapiens, UniProt P35367); experiment: Inhibition of human histamine H1 receptor
Sequence of Histamine H1 receptor (P35367 whole entry): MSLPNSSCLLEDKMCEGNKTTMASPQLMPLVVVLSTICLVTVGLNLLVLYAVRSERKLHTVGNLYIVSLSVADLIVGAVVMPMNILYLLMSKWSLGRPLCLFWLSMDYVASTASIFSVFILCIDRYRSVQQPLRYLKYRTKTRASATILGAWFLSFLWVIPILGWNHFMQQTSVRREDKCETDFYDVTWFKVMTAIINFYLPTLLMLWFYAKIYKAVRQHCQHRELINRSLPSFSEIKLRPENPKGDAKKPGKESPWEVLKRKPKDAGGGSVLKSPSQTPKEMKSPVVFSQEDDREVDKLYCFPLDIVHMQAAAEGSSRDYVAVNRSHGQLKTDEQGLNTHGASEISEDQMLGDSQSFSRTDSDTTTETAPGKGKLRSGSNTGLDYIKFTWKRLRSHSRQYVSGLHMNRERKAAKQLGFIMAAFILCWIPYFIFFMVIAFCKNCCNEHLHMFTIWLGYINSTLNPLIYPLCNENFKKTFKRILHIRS

[10] = Oral bioavailability in rhesus monkey at 1 mg/kg; format: ADME, organism-based, Macaca mulatta; settings: in vivo; in short: as §2
[11] = test system: Rattus norvegicus; experiment: Increase in tele-methylhistamine level in po dosed Sprague-Dawley rat brain after 2 hrs relative to control; format: functional, organism-based
In short: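 Male SD rats given vehicle (0.5% methylcellulose) or compound po at 1, 3, 10 mg/kg, co-dosed with pargyline ip. Decapitated at 2 h and brains homogenized. tele-Methylhistamine measured by HPLC with fluorometry after solid-phase extraction. Mean ± SE from five experiments. Compared with vehicle by ANOVA with Dunnett's test.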

[12] = Ratio of drug level in cerebrospinal fluid to brain in Sprague-Dawley rat at 10 mg/kg, po after 2 hrs; format: ADME, organism-based, CSF/Brain; design: dose 10 mg/kg, route oral; settings: in vivo
[13] = target: Histamine H3 receptor (Rattus norvegicus, UniProt Q9QYN8); experiment: Displacement of [3H]N-alpha-methylhistamine from rat recombinant histamine H3 receptor expressed in HEK293 cells; format: cell-based
Sequence of Histamine H3 receptor (Rattus norvegicus, UniProt Q9QYN8) (Q9QYN8 whole entry): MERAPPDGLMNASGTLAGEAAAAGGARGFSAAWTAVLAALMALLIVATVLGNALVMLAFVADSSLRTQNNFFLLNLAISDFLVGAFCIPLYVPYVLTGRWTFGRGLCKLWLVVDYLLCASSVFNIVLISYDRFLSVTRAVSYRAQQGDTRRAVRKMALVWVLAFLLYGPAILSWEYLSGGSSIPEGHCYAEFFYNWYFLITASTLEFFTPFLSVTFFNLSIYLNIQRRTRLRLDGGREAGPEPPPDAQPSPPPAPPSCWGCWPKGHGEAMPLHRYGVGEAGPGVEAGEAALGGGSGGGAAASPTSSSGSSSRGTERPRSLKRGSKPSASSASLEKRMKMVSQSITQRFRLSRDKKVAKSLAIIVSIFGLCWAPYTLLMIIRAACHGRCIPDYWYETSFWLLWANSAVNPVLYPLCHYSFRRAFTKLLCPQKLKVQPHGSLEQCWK

[14] = Ex vivo drug level wild type mdr1a (+/+) CF1 mouse plasma at 1 mg/kg, po after 2 hrs; format: ADME, organism-based; design: dose 1 mg/kg, route oral; settings: read-out: Drug uptake; in short: as §1
[15] = target: Voltage-gated inwardly rectifying potassium channel KCNH2 (Homo sapiens, UniProt Q12809); experiment: Antagonist activity at human ERG in HEK293 cells assessed as inhibition of [35S]N-[(4R)-1'-[(2R)-6-cyano-1,2,3,4-tetrahydro-2-naphthalenyl]-3,4-dihydro-4-hydroxyspiro[2H-1-benzopyran-2,4'-piperidin]-6-yl]methanesulfonamide binding
Sequence of Voltage-gated inwardly rectifying potassium channel KCNH2 (Q12809 whole entry): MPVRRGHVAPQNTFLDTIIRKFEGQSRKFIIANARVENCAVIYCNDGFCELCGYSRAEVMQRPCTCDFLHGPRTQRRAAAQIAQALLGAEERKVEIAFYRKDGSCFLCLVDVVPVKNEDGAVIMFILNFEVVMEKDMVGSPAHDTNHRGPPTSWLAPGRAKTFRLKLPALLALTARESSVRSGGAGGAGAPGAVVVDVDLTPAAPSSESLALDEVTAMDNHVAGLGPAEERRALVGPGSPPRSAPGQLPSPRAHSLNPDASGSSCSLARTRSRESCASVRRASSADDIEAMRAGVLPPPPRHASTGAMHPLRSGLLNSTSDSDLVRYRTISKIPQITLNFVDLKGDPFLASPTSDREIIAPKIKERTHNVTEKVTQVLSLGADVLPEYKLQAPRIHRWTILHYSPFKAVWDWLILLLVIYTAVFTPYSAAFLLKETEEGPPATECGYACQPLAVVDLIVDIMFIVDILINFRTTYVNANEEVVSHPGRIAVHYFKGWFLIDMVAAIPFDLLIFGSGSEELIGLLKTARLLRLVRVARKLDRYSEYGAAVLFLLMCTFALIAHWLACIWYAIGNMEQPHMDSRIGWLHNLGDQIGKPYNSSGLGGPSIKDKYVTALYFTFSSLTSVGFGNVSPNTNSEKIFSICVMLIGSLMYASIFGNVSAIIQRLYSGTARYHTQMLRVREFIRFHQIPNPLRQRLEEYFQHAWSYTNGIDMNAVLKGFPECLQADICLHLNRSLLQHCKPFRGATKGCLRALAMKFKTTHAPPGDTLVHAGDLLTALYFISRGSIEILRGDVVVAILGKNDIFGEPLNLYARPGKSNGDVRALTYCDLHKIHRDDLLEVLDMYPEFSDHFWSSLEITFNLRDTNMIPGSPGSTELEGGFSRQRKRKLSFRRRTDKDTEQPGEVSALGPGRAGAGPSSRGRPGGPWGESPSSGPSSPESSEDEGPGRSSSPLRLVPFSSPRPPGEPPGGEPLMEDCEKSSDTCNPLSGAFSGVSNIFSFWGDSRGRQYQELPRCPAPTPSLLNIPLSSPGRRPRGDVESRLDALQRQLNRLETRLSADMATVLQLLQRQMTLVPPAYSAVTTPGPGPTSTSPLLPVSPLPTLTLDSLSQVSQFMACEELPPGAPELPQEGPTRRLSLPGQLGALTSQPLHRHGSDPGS

[16] = Cmax in rhesus monkey at 0.3 mg/kg, iv and 1 mg/kg, po; format: ADME, organism-based, Macaca mulatta; settings: in vivo; in short: as §2
[17] = target: T1, Histamine H3 receptor (Homo sapiens, UniProt Q9Y5N1); experiment: Displacement of [3H]N-alpha-methylhistamine from human recombinant histamine H3 receptor expressed in CHO-K1 cells; format: cell-based
T1 sequence (Q9Y5N1 whole entry): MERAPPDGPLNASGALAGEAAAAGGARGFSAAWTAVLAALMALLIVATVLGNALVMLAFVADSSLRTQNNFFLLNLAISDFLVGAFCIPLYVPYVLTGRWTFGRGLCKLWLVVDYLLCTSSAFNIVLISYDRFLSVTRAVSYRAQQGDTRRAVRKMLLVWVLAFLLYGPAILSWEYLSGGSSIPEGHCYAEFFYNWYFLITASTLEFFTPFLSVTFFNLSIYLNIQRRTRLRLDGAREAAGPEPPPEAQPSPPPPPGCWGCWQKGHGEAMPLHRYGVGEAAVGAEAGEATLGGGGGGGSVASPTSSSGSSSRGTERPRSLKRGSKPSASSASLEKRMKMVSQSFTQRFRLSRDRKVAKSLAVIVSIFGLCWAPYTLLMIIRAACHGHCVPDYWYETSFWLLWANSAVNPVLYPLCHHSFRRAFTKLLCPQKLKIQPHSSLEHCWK

[18] = test system: Brain; experiment: Ex vivo drug level in wild type mdr1a (+/+) CF1 mouse brain at 1 mg/kg, po after 2 hrs; format: ADME, organism-based; design: dose 1 mg/kg, route oral; in short: as §1
[19] = test system: Mus musculus; experiment: Toxicity against in ICR mouse assessed as gross behavior activity at 100 mg/kg; format: organism-based; design: dose 100 mg/kg; settings: in vivo
In short: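 Mice dosed orally at 100 mg/kg. Scored for psychomotor and motor activity, muscle tone, CNS excitation, autonomic responses and reflexes.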

[20] = AUC (0 to infinity) in rhesus monkey at 1 mg/kg, po; format: ADME, organism-based, Macaca mulatta, Plasma; design: time infinity, dose 1 mg/kg, route oral; settings: plasma; in short: as §2
[21] = Plasma concentration in Sprague-Dawley rat at 10 mg/kg, po after 2 hrs; format: ADME, organism-based; design: dose 10 mg/kg, route oral; in short: as §4
[22] = Cmax in anesthetized Beagle dog at 3 mg/kg, iv; format: ADME, organism-based, Canis lupus familiaris; design: dose 3 mg/kg, route intravenous; settings: in vivo
In short: (§5)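 Anesthetized, ventilated dogs given 3 mg/kg iv and monitored for cardiovascular effects.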

[23] = Drug level in Sprague-Dawley rat cerebrospinal fluid at 10 mg/kg, po after 2 hrs; format: ADME, organism-based; design: dose 10 mg/kg, route oral; settings: read-out: Drug uptake; in short: as §4
[24] = target: Histamine H4 receptor (Homo sapiens, UniProt Q9H3N8); experiment: Inhibition of human histamine H4 receptor
Sequence of Histamine H4 receptor (Q9H3N8 whole entry): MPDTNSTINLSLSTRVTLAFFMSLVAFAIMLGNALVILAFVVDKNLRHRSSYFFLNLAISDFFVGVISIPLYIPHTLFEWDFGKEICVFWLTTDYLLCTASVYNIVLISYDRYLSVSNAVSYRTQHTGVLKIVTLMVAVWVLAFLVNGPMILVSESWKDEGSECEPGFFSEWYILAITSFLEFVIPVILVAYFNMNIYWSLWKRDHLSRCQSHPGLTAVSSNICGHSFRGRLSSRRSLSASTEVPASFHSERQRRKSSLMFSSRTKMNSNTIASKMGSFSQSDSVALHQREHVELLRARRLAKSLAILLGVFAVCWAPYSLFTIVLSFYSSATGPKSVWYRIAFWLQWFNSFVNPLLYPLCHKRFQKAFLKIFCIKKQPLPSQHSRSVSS

[25] = target: Histamine H3 receptor (Mus musculus, UniProt P58406); experiment: Displacement of [3H]N-alpha-methylhistamine from mouse recombinant histamine H3 receptor
Sequence of Histamine H3 receptor (Mus musculus, UniProt P58406) (P58406 whole entry): as the sequence (Q9QYN8 whole entry) above, with T15A, A286T, A290G, R387H, I389V counted along it

[26] = AUC (0 to infinity) in Sprague-Dawley rat at 3 mg/kg, po; format: ADME, organism-based; design: time infinity, dose 3 mg/kg, route oral; settings: plasma; in short: as §2
[27] = test system: LLC-PK1; experiment: Ratio of permeability from apical to basolateral side over basolateral to apical side in pig LLC-PK1 cells expressing mouse MDR1a; format: ADME, cell-based, Sus scrofa
[28] = test system: Mus musculus; experiment: Ex vivo receptor occupancy of histamine H3 receptor expressed in wild type po dosed CF1 mouse brain after 2 hrs; format: functional; in short: as §3
[29] = Cmax in Beagle dog at 0.3 mg/kg, iv and 1 mg/kg, po; format: ADME, organism-based, Canis lupus familiaris; settings: in vivo; in short: as §2
[30] = target: Histamine H2 receptor (Homo sapiens, UniProt P25021); experiment: Inhibition of human histamine H2 receptor
Sequence of Histamine H2 receptor (P25021 whole entry): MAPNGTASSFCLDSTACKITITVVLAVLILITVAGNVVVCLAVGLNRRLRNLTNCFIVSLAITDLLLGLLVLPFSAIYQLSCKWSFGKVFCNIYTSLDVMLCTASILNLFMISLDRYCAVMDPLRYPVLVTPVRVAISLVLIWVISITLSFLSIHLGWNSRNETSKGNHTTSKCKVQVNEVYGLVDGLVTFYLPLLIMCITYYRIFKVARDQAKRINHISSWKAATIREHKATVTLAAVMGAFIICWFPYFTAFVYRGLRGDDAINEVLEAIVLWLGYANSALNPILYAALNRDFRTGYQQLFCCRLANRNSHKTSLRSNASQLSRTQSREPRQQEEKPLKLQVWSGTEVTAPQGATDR

[31] = Ratio of drug level brain to plasma in mdr1a (-/-) deficient CF1 mouse at 1 mg/kg, po after 2 hrs; format: ADME, organism-based; design: dose 1 mg/kg, route oral; settings: read-out: BPR; in short: as §1
[32] = Oral bioavailability in Beagle dog at 1 mg/kg; format: ADME, organism-based, Canis lupus familiaris; settings: Beagle, in vivo; in short: as §2
[33] = Plasma clearance in Beagle dog at 0.3 mg/kg, iv; format: ADME, organism-based, Canis lupus familiaris; design: dose 0.3 mg/kg, route intravenous; in short: as §2
[34] = target: T1, Histamine H3 receptor; experiment: Antagonist activity at human cloned histamine H3 receptor expressed in CHO-K1 cells assessed as inhibition of R-alpha-methylhistamine-induced [35S]GTPgammaS binding; format: functional, cell-based
[35] = test system: Rattus norvegicus; experiment: Ex vivo receptor occupancy of histamine H3 receptor in Sprague-Dawley rat assessed as drug level in brain at 1 mg/kg, po after 2 hrs; format: functional
In short: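 Male SD rats given vehicle or 1 mg/kg compound by oral gavage and decapitated at 2 h. Striatal sections (20 μm) incubated 10 min at room temperature with 400 pM tritiated H3 inverse agonist radioligand in sodium phosphate buffer. Nonspecific binding defined with 10 μM R-α-methylhistamine. Beta-Imager exposure 6 h. Drug levels measured by LC-MS/MS.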

[36] = Plasma clearance in Sprague-Dawley rat at 1 mg/kg, iv; format: ADME, organism-based; design: dose 1 mg/kg, route intravenous; in short: as §2
[37] = Plasma clearance in rhesus monkey at 0.3 mg/kg, iv; format: ADME, organism-based, Macaca mulatta; design: dose 0.3 mg/kg, route intravenous; in short: as §2
[38] = Oral bioavailability in Sprague-Dawley rat at 3 mg/kg; format: ADME, organism-based; settings: in vivo; in short: as §2
[39] = test system: Canis familiaris; experiment: Toxicity against in anesthetized Beagle dog assessed as cardiovascular effects; format: organism-based, Canis lupus familiaris; settings: in vivo; in short: as §5
[40] = test system: Brain; experiment: Drug level in Sprague-Dawley rat brain at 10 mg/kg, po after 2 hrs; format: ADME, organism-based; design: dose 10 mg/kg, route oral; settings: in vivo; in short: as §4
[41] = Ex vivo drug level in mdr1a (-/-) deficient CF1 mouse plasma at 1 mg/kg, po after 2 hrs; format: ADME, organism-based; design: dose 1 mg/kg, route oral; settings: read-out: Drug uptake; in short: as §1

In the case of Cc1nc2cccc(C(F)(F)F)c2c(=O)n1-c1ccc(OC2CCN(C3CCC3)CC2)cc1, the Kp at 2 h [1] is reported as 2.6, the AUC(0-inf) [2] is reported as 1.3 µM·h and the Occ90 [3] is reported as 11 nM. It also gave an Occ90 [4] of 58 nM, a Cmax [5] of 420 nM and a Kp at 2 h [6] of 3.3. For the same compound, the Ratio [7] was 0.7, the Drug uptake [8] was 0.137 nmol/g and the IC50 [9] was > 10 µM. The bioavailability [10] was 11%, the Activity [11] was “Dose-dependent effect” and the Ratio [12] was 0.05. For the same compound, the Ki [13] was 2.3 nM, the concentration at 2 h [14] was 12 nM and the IC50 [15] was > 10 µM. The Cmax [16] was 50 nM, the Ki [17] was 3.6 nM and the Drug uptake [18] was 0.031 nmol/g. The Activity [19] was “Non-toxic”, the AUC(0-inf) [20] was 0.15 µM·h and the concentration at 2 h [21] was 700 nM. The Cmax [22] was 3.2 µM, the concentration at 2 h [23] was 110 nM and the IC50 [24] was > 10 µM. The Ki [25] was 3.9 nM, the AUC(0-inf) [26] was 1.66 µM·h and the Ratio [27] was 2.5. The Occ90 [28] was 0.15 nmol/g, the Cmax [29] was 280 nM and the IC50 [30] was > 10 µM. It also gave a Kp at 2 h [31] of 13, a bioavailability [32] of 46% and a clearance [33] of 13 mL/min/kg. The IC50 [34] was 0.33 nM, the Activity [35] was >90% and the clearance [36] was 24 mL/min/kg. The clearance [37] was 26 mL/min/kg, the bioavailability [38] was 33% and the Activity [39] was “Non-toxic”. It also gave a Drug uptake [40] of 2.3 nmol/g and a concentration at 2 h [41] of 10 nM.
